Results reported in ChEMBL document CHEMBL3045240 (J Med Chem, 1987).

Experiments:
[1] = molecular target: T1, Ryanodine receptor 1 (Oryctolagus cuniculus, UniProt P11716)
[2] = system: Musca domestica; experiment: Toxicity against SCR-susceptible Musca domestica (house fly) assessed as immobility compound administered by intrathoracic injection 2 hr after piperonyl butoxide treatment measured 4 hr post compound treatment; assay type: functional
Outline: (§1)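 Houseflies first received 7.5 μg piperonyl butoxide in 0.5 μL acetone topically on the abdomen. After 2 h they were given the test compound by intrathoracic injection in 1 μL of 50% aqueous ethanol. Flies immobilised at 4 h were scored, and KD50 came from log dose–probit plots. Two independent experiments were run, each with 10 flies per dose and 1.5–2-fold dose spacing.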

[3] = Toxicity in ip dosed Mus musculus Swiss-Webster (mouse) assessed as mortality measured after 24 hr; assay type: organism-based; settings: in vivo
[4] = system: Musca domestica; experiment: Drug metabolism in SCR-susceptible Musca domestica (house fly) assessed as unidentified metabolite intermediate Rf in exctreta at 160 ug/g after 4 hr by TLC method; assay type: ADME, organism-based; settings: in vivo
[5] = system: Musca domestica; experiment: Drug metabolism in SCR-susceptible Musca domestica (house fly) assessed as unidentified metabolite intermediate Rf in exctreta at 160 ug/g after 1 hr by TLC method; assay type: ADME, organism-based; settings: in vivo
Outline: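 Excreta were extracted with MeOH, then run on TLC on 0.20-mm silica gel in 15% MeOH/CHCl3. Metabolites were detected by liquid scintillation counting.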

[6] = system: Musca domestica; experiment: Toxicity against SCR-susceptible Musca domestica (house fly) assessed as immobility compound administered by intrathoracic injection measured 4 hr post compound treatment; assay type: functional
Outline: (§2)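 Houseflies without piperonyl butoxide pretreatment received ryanoid by intrathoracic injection in 50% aqueous ethanol. Knockdown (immobility) was scored 4 h after treatment, and KD50 came from log dose–probit plots. Two independent experiments were run, each with 10 flies per dose and 1.5–2-fold dose spacing.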

[7] = system: Musca domestica; experiment: Ratio of compound KD50 to ryanodine KD50 for SCR-susceptible Musca domestica (house fly) assessed as immobility compound administered by intrathoracic injection measured 4 hr post compound treatment; assay type: ADME, organism-based; settings: in vivo, other
Outline: as §2

[8] = system: Mus musculus; experiment: Ratio of compound LC50 to ryanodine LC50 for ip dosed Mus musculus Swiss-Webster (mouse) assessed as mortality measured after 24 hr; assay type: ADME, organism-based; settings: in vivo
[9] = molecular target: T1, Ryanodine receptor 1; experiment: Ratio of compound IC50 to ryanodine IC50 for Ca2+-ryanodine receptor in Oryctolagus cuniculus (rabbit) skeletal muscle sarcoplasmic reticulum after 80 min by competitive inhibition assay; assay type: ADME
Outline: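 Rabbit fast skeletal muscle heavy SR (terminal cisternae) receptor, solubilised with 1 M NaCl, 1 mg CHAPS/mg protein and 40 mM Tris/maleate pH 7.1. […] Incubation was 80 min at 37°C, then GF/C filtration. IC50 came from Hill regression.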

[10] = system: Musca domestica; experiment: Ratio of compound KD50 to ryanodine KD50 for SCR-susceptible Musca domestica (house fly) assessed as immobility compound administered by intrathoracic injection 2 hr after piperonyl butoxide treatment measured 4 hr post compound treatment; assay type: functional
Outline: as §1

T1 sequence (P11716 whole entry): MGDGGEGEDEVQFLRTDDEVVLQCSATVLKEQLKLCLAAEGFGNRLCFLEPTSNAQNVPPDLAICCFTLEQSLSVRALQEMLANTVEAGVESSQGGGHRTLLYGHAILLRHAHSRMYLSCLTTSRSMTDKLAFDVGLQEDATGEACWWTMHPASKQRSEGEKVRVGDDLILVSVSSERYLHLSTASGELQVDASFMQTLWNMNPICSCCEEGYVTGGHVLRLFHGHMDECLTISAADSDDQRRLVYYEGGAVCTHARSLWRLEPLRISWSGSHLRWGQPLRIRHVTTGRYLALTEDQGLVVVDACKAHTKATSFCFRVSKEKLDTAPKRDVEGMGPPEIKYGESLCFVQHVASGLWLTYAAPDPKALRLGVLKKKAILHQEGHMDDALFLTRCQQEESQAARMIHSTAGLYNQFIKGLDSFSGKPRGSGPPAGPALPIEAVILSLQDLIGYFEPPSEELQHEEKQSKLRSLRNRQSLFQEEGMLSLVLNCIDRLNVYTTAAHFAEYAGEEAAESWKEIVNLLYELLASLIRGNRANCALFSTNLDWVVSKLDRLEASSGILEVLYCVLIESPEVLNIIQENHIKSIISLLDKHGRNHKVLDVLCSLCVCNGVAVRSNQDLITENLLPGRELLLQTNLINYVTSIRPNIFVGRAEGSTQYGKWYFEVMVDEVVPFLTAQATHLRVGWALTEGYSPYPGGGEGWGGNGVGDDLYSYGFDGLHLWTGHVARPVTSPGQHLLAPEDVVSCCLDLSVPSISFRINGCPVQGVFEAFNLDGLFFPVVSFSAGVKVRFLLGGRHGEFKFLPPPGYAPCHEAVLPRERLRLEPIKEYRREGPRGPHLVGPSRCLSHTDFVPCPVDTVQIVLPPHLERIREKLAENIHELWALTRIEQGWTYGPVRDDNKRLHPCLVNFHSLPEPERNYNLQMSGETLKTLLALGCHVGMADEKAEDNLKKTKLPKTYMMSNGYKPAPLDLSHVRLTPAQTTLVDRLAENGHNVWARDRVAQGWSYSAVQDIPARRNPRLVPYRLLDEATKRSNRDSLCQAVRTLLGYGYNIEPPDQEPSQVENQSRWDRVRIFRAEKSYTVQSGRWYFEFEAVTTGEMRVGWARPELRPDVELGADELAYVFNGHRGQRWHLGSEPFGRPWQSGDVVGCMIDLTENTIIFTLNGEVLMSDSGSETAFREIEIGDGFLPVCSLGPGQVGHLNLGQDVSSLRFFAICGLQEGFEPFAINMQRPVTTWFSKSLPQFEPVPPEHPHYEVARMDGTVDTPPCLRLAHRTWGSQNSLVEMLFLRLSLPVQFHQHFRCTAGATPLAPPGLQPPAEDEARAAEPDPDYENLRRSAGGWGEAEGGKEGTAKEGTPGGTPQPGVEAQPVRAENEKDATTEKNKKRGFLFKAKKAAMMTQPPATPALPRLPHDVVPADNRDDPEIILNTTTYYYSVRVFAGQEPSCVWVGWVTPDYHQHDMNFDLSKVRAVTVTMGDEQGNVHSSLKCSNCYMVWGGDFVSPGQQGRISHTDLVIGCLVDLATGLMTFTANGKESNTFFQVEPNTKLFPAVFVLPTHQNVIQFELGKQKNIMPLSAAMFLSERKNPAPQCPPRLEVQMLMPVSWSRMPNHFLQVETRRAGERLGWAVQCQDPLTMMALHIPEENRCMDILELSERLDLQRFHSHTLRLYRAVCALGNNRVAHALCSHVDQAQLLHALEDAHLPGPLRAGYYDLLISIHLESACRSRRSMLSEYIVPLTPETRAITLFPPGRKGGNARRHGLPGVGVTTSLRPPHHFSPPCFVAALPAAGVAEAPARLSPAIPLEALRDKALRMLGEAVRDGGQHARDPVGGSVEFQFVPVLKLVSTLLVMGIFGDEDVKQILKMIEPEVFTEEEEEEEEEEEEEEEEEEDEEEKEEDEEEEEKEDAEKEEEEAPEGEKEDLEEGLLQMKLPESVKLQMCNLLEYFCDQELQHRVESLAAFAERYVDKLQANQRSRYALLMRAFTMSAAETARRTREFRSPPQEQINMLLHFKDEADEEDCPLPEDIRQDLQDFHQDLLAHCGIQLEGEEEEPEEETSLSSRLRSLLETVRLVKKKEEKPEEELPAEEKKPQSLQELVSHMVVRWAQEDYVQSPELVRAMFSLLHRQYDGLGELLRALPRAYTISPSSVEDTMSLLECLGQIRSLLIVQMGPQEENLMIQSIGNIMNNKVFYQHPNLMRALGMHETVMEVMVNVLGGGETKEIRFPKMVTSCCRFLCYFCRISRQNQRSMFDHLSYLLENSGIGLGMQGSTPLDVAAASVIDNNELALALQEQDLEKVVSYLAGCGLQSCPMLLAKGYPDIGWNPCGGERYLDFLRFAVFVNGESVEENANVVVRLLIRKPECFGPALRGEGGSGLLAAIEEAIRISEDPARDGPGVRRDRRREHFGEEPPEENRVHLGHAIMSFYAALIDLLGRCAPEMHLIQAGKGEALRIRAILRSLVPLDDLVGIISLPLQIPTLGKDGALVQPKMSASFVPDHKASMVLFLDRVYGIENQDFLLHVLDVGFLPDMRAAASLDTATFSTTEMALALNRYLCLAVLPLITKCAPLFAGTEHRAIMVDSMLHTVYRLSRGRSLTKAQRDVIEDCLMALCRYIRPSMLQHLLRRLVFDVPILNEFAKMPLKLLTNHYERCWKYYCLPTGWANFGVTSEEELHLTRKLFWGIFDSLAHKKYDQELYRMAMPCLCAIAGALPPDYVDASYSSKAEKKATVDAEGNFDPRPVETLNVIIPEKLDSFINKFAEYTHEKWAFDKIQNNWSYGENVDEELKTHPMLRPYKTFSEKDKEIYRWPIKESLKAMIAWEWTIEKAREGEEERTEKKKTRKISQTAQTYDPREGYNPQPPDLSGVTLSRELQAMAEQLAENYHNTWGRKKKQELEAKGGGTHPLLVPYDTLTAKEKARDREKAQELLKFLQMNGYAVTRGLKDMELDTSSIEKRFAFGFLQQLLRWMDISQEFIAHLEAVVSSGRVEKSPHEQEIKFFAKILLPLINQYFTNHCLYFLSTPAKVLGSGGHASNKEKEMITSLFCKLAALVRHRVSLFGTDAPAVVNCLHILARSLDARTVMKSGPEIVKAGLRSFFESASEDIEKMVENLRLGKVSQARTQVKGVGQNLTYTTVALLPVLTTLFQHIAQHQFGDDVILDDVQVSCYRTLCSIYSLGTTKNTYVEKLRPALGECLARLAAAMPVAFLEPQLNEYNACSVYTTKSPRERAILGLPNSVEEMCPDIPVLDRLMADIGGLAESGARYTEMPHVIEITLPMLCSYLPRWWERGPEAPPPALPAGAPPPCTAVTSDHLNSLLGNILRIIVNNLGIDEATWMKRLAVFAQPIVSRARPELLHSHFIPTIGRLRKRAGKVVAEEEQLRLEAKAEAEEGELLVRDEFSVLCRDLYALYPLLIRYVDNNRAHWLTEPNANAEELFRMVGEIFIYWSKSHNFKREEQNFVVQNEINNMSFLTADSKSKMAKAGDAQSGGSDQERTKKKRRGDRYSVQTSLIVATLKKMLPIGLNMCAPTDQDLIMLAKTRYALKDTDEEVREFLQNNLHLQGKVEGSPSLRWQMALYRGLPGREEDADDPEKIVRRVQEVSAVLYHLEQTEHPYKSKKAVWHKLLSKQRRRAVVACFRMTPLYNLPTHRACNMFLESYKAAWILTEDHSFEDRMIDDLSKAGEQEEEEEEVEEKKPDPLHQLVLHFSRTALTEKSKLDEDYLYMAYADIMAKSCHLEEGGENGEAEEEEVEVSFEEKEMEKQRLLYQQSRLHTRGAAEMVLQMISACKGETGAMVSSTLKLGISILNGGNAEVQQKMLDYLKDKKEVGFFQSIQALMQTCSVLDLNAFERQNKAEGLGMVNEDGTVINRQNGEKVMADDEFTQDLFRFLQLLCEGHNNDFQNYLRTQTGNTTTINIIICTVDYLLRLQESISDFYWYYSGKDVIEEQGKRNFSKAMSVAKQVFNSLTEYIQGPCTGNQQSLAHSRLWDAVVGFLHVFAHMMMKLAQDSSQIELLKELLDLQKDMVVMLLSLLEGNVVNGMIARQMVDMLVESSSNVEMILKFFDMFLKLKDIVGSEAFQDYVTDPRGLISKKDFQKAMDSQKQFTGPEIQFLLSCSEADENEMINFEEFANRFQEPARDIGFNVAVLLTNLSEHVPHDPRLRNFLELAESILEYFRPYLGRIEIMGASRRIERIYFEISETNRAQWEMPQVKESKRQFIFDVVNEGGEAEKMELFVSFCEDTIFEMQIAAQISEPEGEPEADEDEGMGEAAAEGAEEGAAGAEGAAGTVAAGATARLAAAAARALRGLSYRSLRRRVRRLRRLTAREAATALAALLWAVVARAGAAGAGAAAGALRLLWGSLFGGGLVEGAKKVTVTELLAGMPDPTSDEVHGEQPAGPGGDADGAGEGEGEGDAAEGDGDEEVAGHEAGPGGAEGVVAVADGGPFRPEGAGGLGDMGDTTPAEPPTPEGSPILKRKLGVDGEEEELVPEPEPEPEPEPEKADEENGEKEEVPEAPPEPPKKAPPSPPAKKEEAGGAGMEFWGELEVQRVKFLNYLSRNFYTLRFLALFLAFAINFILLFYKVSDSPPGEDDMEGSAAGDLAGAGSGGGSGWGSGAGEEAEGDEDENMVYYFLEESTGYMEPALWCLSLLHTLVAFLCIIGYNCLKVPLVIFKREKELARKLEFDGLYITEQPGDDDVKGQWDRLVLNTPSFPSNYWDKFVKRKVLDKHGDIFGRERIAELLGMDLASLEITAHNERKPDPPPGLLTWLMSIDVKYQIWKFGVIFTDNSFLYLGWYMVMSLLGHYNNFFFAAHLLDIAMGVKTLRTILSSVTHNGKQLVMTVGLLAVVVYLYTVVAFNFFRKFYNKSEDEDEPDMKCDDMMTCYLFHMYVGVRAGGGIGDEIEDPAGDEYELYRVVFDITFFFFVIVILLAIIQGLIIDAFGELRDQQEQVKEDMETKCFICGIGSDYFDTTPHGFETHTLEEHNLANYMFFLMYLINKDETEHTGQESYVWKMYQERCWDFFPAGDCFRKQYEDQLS

| SMILES | IC50 [1] [nM] | KD50 [2] [µg/g] | LD50 at 24 h [3] [mg/kg] | further results |
| --- | --- | --- | --- | --- |
| CO[C@@]12C[C@@]3(C)[C@@]4(O)CC[C@H](C)[C@@H](O)[C@]4(O1)[C@]1(O)[C@@]3(O)[C@H](OC(=O)c3cccn3C)[C@](O)(C(C)C)[C@]21C | 280 | >20 | 17 | – |
| CO[C@@]12C[C@@]3(C)[C@@]4(OC)CC[C@H](C)[C@@H](O)[C@]4(O1)[C@]1(O)[C@@]3(O)[C@H](OC(=O)c3cccn3C)[C@](O)(C(C)C)[C@]21C | 1300 | 12 | – | – |
| CO[C@@]12C[C@@]3(C)[C@@]4(O)CC[C@H](C)[C@@H](O)[C@]4(O1)[C@]1(O)[C@@]3(OC)[C@H](OC(=O)c3cccn3C)[C@](O)(C(C)C)[C@]21C | 4500 | >20 | > 20 | – |
| CC1=CC[C@]2(O)[C@]3(C)C[C@]4(O)O[C@@]2(C1=O)[C@]1(O)[C@@]3(O)[C@H](OC(=O)c2ccc[nH]2)[C@](O)(C(C)C)[C@@]14C | 7300 | – | > 5 | – |
| CO[C@@H]1[C@@H](C)CC[C@]2(O)[C@]3(C)C[C@]4(OC)O[C@]12[C@]1(O)[C@@]3(OC)[C@H](OC(=O)c2cccn2C)[C@](O)(C(C)C)[C@]41C | > 10000 | >20 | > 20 | – |
| CC(C)[C@@]1(O)[C@@H](OC(=O)c2ccc[nH]2)[C@@]2(O)[C@@]3(C)C[C@]4(O)O[C@@]5([C@H](O)[C@](O)(CO)CC[C@]35O)[C@@]2(O)[C@]14C [9,21-DIHYDROXYRYANODINE] | 4900 | 10 | – | – |
| CC(C)[C@@]1(O)[C@@H](OC(=O)c2ccc[nH]2)[C@@]2(O)[C@@]3(C)C[C@]4(O)O[C@@]5([C@H](O)C6(CC[C@]35O)CO6)[C@@]2(O)[C@]14C (stereo not given in full) [9,21-EPOXYRYANODINE] | 140 | 0.3 | 1.5 | – |
| CC(=O)O[C@@H]1[C@@H](C)CC[C@]2(O)[C@]3(C)C[C@]4(O)O[C@]12[C@]1(O)[C@@]3(O)[C@H](OC(=O)c2ccc[nH]2)[C@](O)(C(C)C)[C@@]14C [10-ACETYLRYANODINE] | 140 | 0.5 | – | – |
| CC(C)[C@@]1(O)[C@@H](OC(=O)c2ccc[nH]2)[C@@]2(O)[C@@]3(C)C[C@]4(O)O[C@@]5(C(=O)[C@@H](C)CC[C@]35O)[C@@]2(O)[C@]14C [10-KETORYANODINE] | 100 | >20 | 0.55 | – |
| CC(CO)[C@@]1(O)[C@@H](OC(=O)c2ccc[nH]2)[C@@]2(O)[C@@]3(C)C[C@]4(O)O[C@@]5([C@H](O)[C@@H](C)CC[C@]35O)[C@@]2(O)[C@]14C (stereo not given in full) [18-HYDROXYRYANODINE] | 88 | – | 0.9 | – |
| CC(C)[C@@]1(O)[C@@H](OC(=O)c2[nH]c(Br)c(Br)c2Br)[C@@]2(O)[C@@]3(C)C[C@]4(O)O[C@@]5([C@H](O)[C@@H](C)CC[C@]35O)[C@@]2(O)[C@]14C [24,25,26-TRIBROMORYANODINE] | > 10000 | – | > 20 | – |
| CC1=C(C(C)C)[C@@H](OC(=O)c2ccc[nH]2)[C@@]2(O)[C@@]3(C)CC(=O)O[C@@]4([C@H](O)[C@@H](C)CC[C@]34O)[C@@]12O [ANHYDRORYANODINE] | > 10000 | – | > 20 | – |
| C=C1CC[C@]2(O)[C@]3(C)C[C@]4(O)O[C@@]2([C@@H]1O)[C@]1(O)[C@@]3(O)[C@H](OC(=O)c2ccc[nH]2)[C@](O)(C(C)C)[C@@]14C [DEHYDRORYANODINE] | 13 | 0.03 | 0.1 | – |
| C=C1CC[C@]2(O)[C@]3(C)C[C@]4(O)O[C@@]2([C@@H]1O)[C@]1(O)[C@@]3(O)[C@H](O)[C@](O)(C(C)C)[C@@]14C [DIDEHYDRORYANODOL] | 10000 | 0.36 | > 20 | – |
| CC(C)[C@@]1(O)[C@@H](OC(=O)c2ccc[nH]2)[C@@]2(O)[C@@]3(C)C[C@]4(O)O[C@@]5([C@H](O)[C@H](C)CC[C@]35O)[C@@]2(O)[C@]14C [EPIRYANODINE] | – | – | 0.47 | – |
| CC(C)[C@@]1(O)[C@@H](OC(=O)c2cccn2Cc2ccccc2)[C@@]2(O)[C@@]3(C)C[C@]4(O)O[C@@]5([C@H](O)[C@@H](C)CC[C@]35O)[C@@]2(O)[C@]14C [N-BENZYLRYANODINE] | 310 | – | 6.3 | – |
| CCCCn1cccc1C(=O)O[C@H]1[C@@]2(O)[C@@]3(C)C[C@]4(O)O[C@@]5([C@H](O)[C@@H](C)CC[C@]35O)[C@@]2(O)[C@]4(C)[C@@]1(O)C(C)C [N-BUTYLRYANODINE] | 860 | – | – | – |
| CC(C)[C@@]1(O)[C@@H](OC(=O)c2cc[nH]c2)[C@@]2(O)[C@]3(C)C[C@@]4(O)O[C@@]5([C@H](O)[C@@H](C)CC[C@]35O)[C@@]2(O)[C@@]41C [RYANODINE] | – | – | – | Drug metabolism [4]: Active; Drug metabolism [5]: Active |
| CC(C)[C@@]1(O)[C@@H](OC(=O)c2ccc[nH]2)[C@@]2(O)[C@@]3(C)C[C@]4(O)O[C@@]5([C@H](O)[C@@H](C)CC[C@]35O)[C@@]2(O)[C@@]14C [RYANODINE] | – | – | 0.1 | – |
| CC(C)[C@@]1(O)[C@@H](O)[C@@]2(O)[C@@]3(C)C[C@]4(O)O[C@@]5([C@H](O)[C@@H](C)CC[C@]35O)[C@@]2(O)[C@]14C [RYANODOL] | 35000 | 0.34 | > 20 | KD50 [6]: 1.1 µg/g; Ratio [7]: 0.8; Ratio [8]: > 200; Ratio IC50 [9]: 3500; Ratio [10]: 3.6 |
